Screening results: PubChem BioAssay, Johns Hopkins Ion Channel Center
RGS4 inh: inhibitors of human RGS4; 0.45% of 310,000 active; HEK293 M3R/RGS4 inducible, Fluo-4 calcium flux; hits give high values; triggered by carbachol at its EC20; P49798; B-score at 10 µM;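 active = B-score, a plate-corrected calcium signal, over three deviations above library mean, with baseline fluorescence within five deviations of library mean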;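 also: RGS4 expression induced by doxycycline in cells with stable M3 receptor; B-score is computed from the integrated fluorescence ratio over baseline after carbachol; higher B-score means a larger calcium signal and so more RGS4 inhibition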
Target sequence (P49798 whole entry, looked up): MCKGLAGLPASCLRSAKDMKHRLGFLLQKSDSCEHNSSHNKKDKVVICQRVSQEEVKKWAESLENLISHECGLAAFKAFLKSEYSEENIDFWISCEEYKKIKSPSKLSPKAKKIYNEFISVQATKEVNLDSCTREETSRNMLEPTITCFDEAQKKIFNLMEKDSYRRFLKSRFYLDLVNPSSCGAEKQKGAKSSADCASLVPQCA
MrgX1 antagonist: human MrgX1 receptor antagonism, primary screen; B-score at 10 µM; Q96LB2; MRGX1-HEK293 calcium flux, Fluo-4, BAM8-22 antagonism; hits give low values; 1.3% of 310,000 active; AID 588676;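 active = calcium-response B-score plate-corrected more than 3 library SD below zero, starting fluorescence within 5 deviations, no agonist response on first addition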;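 also: peak minus trough fluorescence over baseline after final BAM8-22 challenge near maximal dose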
Target sequence (Q96LB2 whole entry, looked up): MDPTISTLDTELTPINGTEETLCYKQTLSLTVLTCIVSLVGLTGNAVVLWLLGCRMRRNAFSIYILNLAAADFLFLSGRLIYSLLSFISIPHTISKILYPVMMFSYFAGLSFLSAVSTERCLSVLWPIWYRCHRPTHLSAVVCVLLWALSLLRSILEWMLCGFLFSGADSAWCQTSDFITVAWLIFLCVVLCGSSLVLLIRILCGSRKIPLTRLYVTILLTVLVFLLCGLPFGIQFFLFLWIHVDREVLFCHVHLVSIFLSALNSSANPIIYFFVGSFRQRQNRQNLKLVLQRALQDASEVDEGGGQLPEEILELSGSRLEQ
MrgX1 allo act: allosterically activates human MrgX1 receptor signaling. MrgX1-HEK293, Fluo-4 calcium flux, FDSS; hits give high values. B-score at 10 µM. 0.63% of 310,000 active;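 active = plate-corrected calcium response at least 3 library SD above typical, normal starting fluorescence, not activating the receptor alone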;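 also: compound read alongside a low EC10 to EC30 dose of BAM8-22 agonist; peak minus trough fluorescence over baseline measured at the second addition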
MrgX1 agonist: human MrgX1 receptor agonism, primary screen | B-score at 10 µM | MrgX1-HEK293 cells, Fluo-4 calcium fluorescence, agonist mode; hits give high values | 0.44% of 310,000 active;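 active = calcium response B-score plate-corrected fluorescence ratio at least 3 library SD, with starting fluorescence B-score inside 5 SD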
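Material: MrgX1-expressing HEK293 cells; input: 15,000 cells per well; doses: test compound given as first of three sequential additions; schedule: overnight plating before 1 h dye loading; technique: Fluo-4 NW calcium-flux fluorescence, kinetic read; evaluation: baseline-normalised fluorescence change ratio, B-scored; control set: plate-wise positive and negative controls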
RGS4 pot: RGS4 potentiation or activation. 0.92% of 310,000 active. HEK293 M3R/inducible RGS4, carbachol calcium flux Fluo4; hits give low values. B-score at 10 µM. AID 463111;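 active = B-score of the integrated calcium signal more than 4 SD below the library mean, with starting fluorescence not abnormally high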;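 also: negative B-score means reduced calcium response which marks RGS4 activation or potentiation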
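Assay system: HEK293 FlpIn-TREx cells, stable M3R, doxycycline-inducible RGS4 / Probe or stimulus: carbachol, ECmax concentration / Times: overnight RGS4 induction, 30 min dye load 37 °C, 20 min compound RT / Signal: kinetic calcium fluorescence imaging with Fluo4-AM dye, 2 µM / Measure: Agonist-evoked peak-minus-minimum fluorescence over baseline, integrated ratio, B score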
RGS4 act valid: confirmation of RGS4 activators; shares compounds with RGS4 pot; HEK293 M3R/RGS4 inducible, carbachol calcium flux Fluo4; inhibition, % at 10 µM; 89% of 1,100 active; AID 602282;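 active = inhibition above 3 SD of the buffer control wells, cut at about 41% in these data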;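 also: signal is the integrated peak-minus-minimum Fluo4 fluorescence over baseline ratio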
RGS4 act ctr: RGS4 activator counter-screen hit in non-induced cells; inhibition, % at 10 µM; shares compounds with RGS4 pot; 82% of 1,100 active; HEK293 M3R non-induced RGS4, Fluo4 calcium flux; after carbachol challenge at its EC90;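 active = inhibition exceeding 3 SD of buffer-only control wells, cut at about 26% in these data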;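 also: percent drop in integrated peak-minus-baseline over baseline Fluo4 ratio after carbachol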
* hit, by the source's call; i = inactive; x = not tested or not shown. Most compounds without a hit are left out; they make up all but 3.5% or so of the library.

SMILES	RGS4 inh	MrgX1 antagonist	MrgX1 allo act	MrgX1 agonist	RGS4 pot	RGS4 act valid	RGS4 act ctr
Cn1c(-c2ccc3c(c2)OCO3)cnc1NCc1cccc(Cl)c1	i	i	i	i	-8.9*	86*	44*
O=C(NC1CC2CCCC(C1)N2C(=O)Nc1ccccc1)C1CC1 (stereo unspecified)	i	i	i	i	i	x	x
CC(C)(C)c1[nH]nc2c1C(Cc1ccccc1)C(C#N)=C(N)O2 (stereo unspecified)	i	-5.1*	i	i	-9.3*	92*	84*
Cc1cc(NC(=O)c2ccc3c(c2)OCCO3)ccc1NC(=O)c1cc2ccccc2o1	i	i	i	i	-8.7*	78*	0
O=C(NCc1nc2ccccc2[nH]1)C1=C[C@H](c2ccc(C(F)(F)F)cc2)C[C@H](OCCCCO)O1	i	i	i	i	i	x	x
C/C=C1\COC(C(=O)NCc2ccccc2)(C(F)(F)F)C=C1C=C(C)C (stereo unspecified)	i	i	i	i	-7.8*	92*	93*
COc1ccc(/C=C2\SC(=S)N(CC3CCCO3)C2=O)cc1 (stereo unspecified)	i	i	i	i	i	x	x
O=C(CCS(=O)(=O)Cc1ccccc1)Nc1nc2c(s1)CCCC2	i	i	i	i	-11*	0	0
CSCCCc1cn([C@@H](CO)C(=O)NCCCCCCCCCCC(=O)N2CCNCC2)nn1	x	i	i	i	x	x	x
CCCCCCn1c(COc2ccccc2F)nnc1SCC(=O)c1c(N)n(C)c(=O)n(C)c1=O	i	i	i	i	i	x	x
Cc1cc(N2CCN(c3ccccc3)CC2)nc(-c2ccccc2)n1	i	i	i	i	i	x	x
CN1C2CCC1CC(NC(=O)CSc1ccc(Cl)cc1)C2 (stereo unspecified)	i	i	i	i	-9*	59*	0
COc1ccc(-n2nc(C(=O)NCC(=O)N3CCN(c4ccccc4)CC3)c3ccccc3c2=O)cc1OC	i	i	i	i	i	x	x
Cc1ccc(Cn2c(SCC(=O)N(C)C3CCS(=O)(=O)C3)nc3ccccc3c2=O)cc1 (stereo unspecified)	i	i	i	i	i	x	x
COc1cc(/C=N/NC(=O)c2nnn(-c3nonc3N)c2C(C)C)ccc1OCc1ccc(F)cc1	i	i	i	i	i	x	x
CC(C)(C)CC(C)(C)NCC(O)COc1ccc2c(c1)CCC2 (stereo unspecified)	i	i	i	i	-10*	92*	55*
Cc1ccc(C(C)C)c(OCCCNCc2cccnc2)c1	i	i	i	i	-8.7*	92*	60*
CCCCc1ccc(NC(=S)N2CCN(C(=O)c3ccco3)CC2)cc1	i	i	i	i	i	x	x
COc1cccc(-c2csc(N3CCN(C(=S)NCC(C)C)CC3)n2)c1	i	i	i	i	-7.7*	80*	56*
Nc1cc(=O)[nH]c(SCC(=O)Nc2ccc(Oc3ccccc3)cc2)n1	i	i	i	i	-10*	0	0
COc1ccc2nc(N)sc2c1	i	i	i	i	i	x	x
COc1ccc(NC(=O)c2cc(S(=O)(=O)N3CCOCC3)ccc2N2CCOCC2)cc1	i	i	i	i	i	x	x
CCCc1cc(C(=O)N2CCN(c3ccc(C(F)(F)F)cn3)CC2)sc1C	i	i	i	i	-11*	83*	56*
COc1ccc2nc3c(cc2c1)c(NC(=O)c1cccs1)nn3CC(C)C	i	i	i	i	-8.5*	86*	61*
c1ccc(-c2nc3ccccc3[nH]2)nc1	i	i	i	i	i	x	x
SMILES	RGS4 inh	MrgX1 antagonist	MrgX1 allo act	MrgX1 agonist	RGS4 pot	RGS4 act valid	RGS4 act ctr
COC(=O)c1ccc(C(=O)NC2CCCc3c2cnn3-c2cc(F)cc(F)c2)nc1 (stereo unspecified)	i	i	i	i	i	x	x
COc1ccc(-c2nc(=S)c3c([nH]2)Oc2ccc(C)cc2C3)cc1O	i	i	i	i	i	x	x
COc1ccc(C(=O)N/N=C/c2ccc3cccc(OCc4ccccc4)c3n2)cc1	i	i	i	i	-11*	91*	47*
COCCCNC(=O)c1c(N)n(/N=C/c2cccs2)c2nc3ccccc3nc12	i	i	i	i	-8.1*	0	0
N#Cc1ccccc1Cn1cc(/C=N/Nc2ccc([N+](=O)[O-])cn2)c2ccccc21	i	-6.2*	i	i	-11*	78*	84*
Cc1cc(C)n2ncc(C(=O)O)c2n1	i	i	i	i	i	x	x
CCC(C(=O)OCC(=O)N1C(C)CCCC1C)c1ccccc1 (stereo unspecified)	i	i	i	i	i	x	x
CCOC(=O)c1sc(NC(=O)CSc2nnc(-c3ccco3)n2CC)c(C(=O)OCC)c1C	i	i	i	i	-18*	92*	91*
CN(C)c1cccc(C(=O)NNC(=O)NC2CCCCC2)c1	i	i	i	i	i	x	x
COc1ccc2nc(C)cc(SCC(=O)N/N=C/c3ccc(O)c(O)c3)c2c1	i	i	i	i	-13*	0	0
CN(C)CC[C@@H](c1ccc(Cl)cc1)c1ccccn1	i	i	i	i	-13*	57*	0
COc1ccc(CN2C(=O)c3cccc4cccc2c34)cc1F	i	i	i	i	i	x	x
c1ccc(CC2CCN(C3=Nc4cccc5cccc3c45)CC2)cc1	i	-5.7*	i	i	-9.1*	94*	98*
COc1ccc(CCNC(=O)c2cccc3c2C(=O)N(C2CCCCC2)C3)cc1OC	i	i	i	i	-8.1*	64*	0
O=C(CSc1ncc(-c2ccccc2)n1C1CCCC1)N1CCc2ccccc21	i	i	i	i	-7.7*	54*	84*
Cc1nn(-c2ccccc2)c(Cl)c1C(=O)OCC(=O)NCCc1ccccc1	i	i	i	i	-8*	44*	0
CCc1ccc(NC(=O)c2sc3nc(C)nc(N4CCN(c5ccccn5)CC4)c3c2C)cc1	i	i	i	i	-8.5*	64*	84*
CCc1ccc(OCCNC(=O)c2ccccc2SCc2ccccc2)cc1	i	i	i	i	-11*	94*	80*
